Experiment [1] deals with T1, Androgen receptor (Mus musculus) (UniProt P19091).
T1 sequence (whole entry): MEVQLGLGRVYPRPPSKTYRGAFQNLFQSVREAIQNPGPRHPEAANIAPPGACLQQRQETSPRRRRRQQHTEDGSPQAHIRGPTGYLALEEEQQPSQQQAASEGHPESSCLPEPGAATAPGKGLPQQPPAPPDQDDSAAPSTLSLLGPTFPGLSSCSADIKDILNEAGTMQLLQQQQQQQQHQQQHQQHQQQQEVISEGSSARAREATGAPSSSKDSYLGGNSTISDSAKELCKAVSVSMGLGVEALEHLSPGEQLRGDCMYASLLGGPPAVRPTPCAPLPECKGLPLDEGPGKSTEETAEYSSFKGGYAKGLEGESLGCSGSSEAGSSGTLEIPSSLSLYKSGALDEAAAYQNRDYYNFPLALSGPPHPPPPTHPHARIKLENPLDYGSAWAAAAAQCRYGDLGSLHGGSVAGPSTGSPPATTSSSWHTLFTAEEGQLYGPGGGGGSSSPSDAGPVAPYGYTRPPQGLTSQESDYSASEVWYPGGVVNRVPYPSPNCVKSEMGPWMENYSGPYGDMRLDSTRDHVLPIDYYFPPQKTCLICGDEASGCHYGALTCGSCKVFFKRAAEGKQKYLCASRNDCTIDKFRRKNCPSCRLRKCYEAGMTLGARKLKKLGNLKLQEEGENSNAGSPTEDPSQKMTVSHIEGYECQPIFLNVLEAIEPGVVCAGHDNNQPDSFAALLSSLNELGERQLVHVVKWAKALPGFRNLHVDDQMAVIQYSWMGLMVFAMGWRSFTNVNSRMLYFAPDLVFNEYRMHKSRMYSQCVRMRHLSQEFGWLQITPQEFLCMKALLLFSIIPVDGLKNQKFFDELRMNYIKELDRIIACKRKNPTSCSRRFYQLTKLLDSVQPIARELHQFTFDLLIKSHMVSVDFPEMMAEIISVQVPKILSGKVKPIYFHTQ
The experiment is described as follows: Antagonist activity against mouse androgen receptor assessed as reduction of 10 nM DHT-induced transcriptional activity at 10 uM after 24 hrs by cell-based luciferase reporter gene assay relative to control. In a few lines: (§1)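 Transcriptional activity is expressed as a percentage after 10 μM compound, given alone for agonist mode or with 10 nM DHT for antagonist mode. Data are from triplicate experiments.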
In general terms: Reporter assays use an easily measured gene product as a stand-in for the process of interest.

In experiment [2] the target is T1, Androgen receptor (Mus musculus). The experiment is described as follows: Agonist activity at mouse androgen receptor at 10 uM after 24 hrs by cell-based luciferase reporter gene assay relative to control. In a few lines:
as §1

The source made the active and inactive calls. The rule behind the calls is not given here.

For orientation: inhibition means how much of the control response was suppressed. On to `O=C(Nc1ccccn1)c1ccc(Cl)nc1`, for which the inhibition result in experiment [1] is “inactive”. The Activity in experiment [2] was 4.9%.

As to `COc1cccc(NC(=O)c2ccc(N3CCc4cc(OC)ccc4C3)nc2)c1`, the inhibition in experiment [1] stood at 95.7%. This molecule also returned an Activity in experiment [2] of 3.1%.

For the molecule `COc1cc2c(cc1OC)CN(c1ccc(C(=O)Nc3cccc(C)n3)cn1)CC2`, in experiment [1], the inhibition was 94.4%. Besides, the Activity in experiment [2] came out at 2.1%.

With `Cc1ccc(NC(=O)c2ccc(Cl)nc2)nc1`, in experiment [1], the inhibition was 43.1%. This molecule also yielded an Activity in experiment [2] of 4.9%.

With `CCOc1ccc2c(c1OCc1ccccc1)CCN(c1ccc(C(=O)N(C)c3cccc(C)n3)cn1)C2`, the inhibition in experiment [1] worked out at 77.5%. In experiment [2], this molecule gave an Activity of 1.6%.

Consider `COc1cccc(NC(=O)c2ccc(N3CCc4c(ccc(OC)c4OC)C3)nc2)c1`, for which the inhibition in experiment [1] came out at 96.6%. The Activity in experiment [2] came out at 3.9%.

As for `COc1cc2c(cc1OC)CN(c1ccc(C(=O)Nc3ccccn3)cn1)CC2`, the inhibition in experiment [1] came out at 84.5%. In experiment [2], this molecule had an Activity of 2.5%.

On to `COc1ccccc1N(C)C(=O)c1ccc(N2CCc3ccccc3C2)nc1`, for which the inhibition in experiment [1] was found to be 48.8%. For the same molecule, the Activity in experiment [2] was 9%.

Regarding `Cc1cccc(NC(=O)c2ccc(N3CCc4cc(OCc5ccccc5)ccc4C3)nc2)n1`, the inhibition in experiment [1] amounted to 61.3%. Moreover, the Activity in experiment [2] was found to be 4.5%.

As for `COc1cc2c(cc1OC)CN(c1ccc(C(=O)Nc3ccc(C)cn3)cn1)CC2`, the inhibition in experiment [1] turned out to be 67.6%. In experiment [2], this molecule gave an Activity of 2.8%.

For the molecule `Cc1ccccc1NC(=O)c1ccc(N2CCc3ccccc3C2)nc1`, in experiment [1], the inhibition came out at 49.7%. Besides, the Activity in experiment [2] stood at 10.4%.

On to `COc1ccc(NC(=O)c2ccc(N3CCc4ccccc4C3)nc2)cn1`, for which the inhibition in experiment [1] was found to be 79.6%. The Activity in experiment [2] stood at 7.2%.

For the molecule `Cc1ccccc1N(C)C(=O)c1ccc(N2CCc3ccccc3C2)nc1`, the inhibition in experiment [1] was determined as 48.2%. Also, in experiment [2], the Activity was found to be 11.7%.

With `O=C(Nc1nccs1)c1ccc(N2CCc3ccccc3C2)nc1`, the inhibition in experiment [1] turned out to be 57.4%. Moreover, the Activity in experiment [2] was found to be 9.7%.

On to `O=C(Nc1ncccn1)c1ccc(N2CCc3ccccc3C2)nc1`, for which the inhibition in experiment [1] turned out to be 27.5%. Moreover, the Activity in experiment [2] was 9.4%.

Turning to `CCOc1ccc2c(c1OC)CCN(c1ccc(C(=O)Nc3cccc(OC)c3)cn1)C2`, the inhibition in experiment [1] came to 91.4%. In addition, the Activity in experiment [2] is 1.8%.

On to `COc1cccc(N(C)C(=O)c2ccc(N3CCc4ccccc4C3)nc2)c1`, for which, in experiment [1], the inhibition worked out at 46.4%. The molecule further had an Activity in experiment [2] of 12.5%.

In the case of `COc1ccc2c(c1)CCN(c1ccc(C(=O)Nc3cccc(C)n3)cn1)C2`, the inhibition in experiment [1] stood at 94.9%. Besides, in experiment [2], the Activity is 4%.

Take `CCOc1ccc2c(c1OCC)CCN(c1ccc(C(=O)Nc3cccc(C)n3)cn1)C2`: in experiment [1], the inhibition amounted to 88.3%. Moreover, in experiment [2], the Activity is 1%.

For `COc1ccccc1NC(=O)c1ccc(N2CCc3ccccc3C2)nc1`, the inhibition in experiment [1] was determined as 59%. The Activity in experiment [2] came out at 7.4%.

Turning to `COc1cc2c(c(OC)c1OC)CCN(c1ccc(C(=O)Nc3cccc(C)n3)cn1)C2`, the inhibition in experiment [1] worked out at 89.1%. The Activity in experiment [2] was 0.8%.

On to `Cc1cccnc1NC(=O)c1ccc(Cl)nc1`, for which, in experiment [1], the inhibition was found to be 0.6%. Moreover, the Activity in experiment [2] amounted to 3.8%.

As to `Cc1ccnc(N(C)C(=O)c2ccc(N3CCc4ccccc4C3)nc2)c1`, the inhibition in experiment [1] was 32.5%. In experiment [2], this molecule showed an Activity of 12.1%.

For `Cc1ccnc(NC(=O)c2ccc(Cl)nc2)c1`, the inhibition entry in experiment [1] was “inactive”. For the same molecule, in experiment [2], the Activity came out at 6.4%.

As to `CCOc1c(Cl)c(Cl)c2c(c1OCC)CCN(c1ccc(C(=O)Nc3cccc(C)n3)cn1)C2`, the inhibition in experiment [1] stood at 30.5%. Also, the Activity in experiment [2] came out at 2.6%.

Consider `O=C(Nc1ccccn1)c1ccc(N2CCc3ccccc3C2)nc1`, for which the inhibition in experiment [1] came to 86.4%. In addition, in experiment [2], the Activity was determined as 5.6%.

Turning to `COc1ccc(CNC(=O)c2ccc(N3CCc4ccccc4C3)nc2)cc1`, in experiment [1], the inhibition stood at 58.2%. In experiment [2], this molecule registered an Activity of 9%.

With `Cc1ccc(NC(=O)c2ccc(N3CCc4ccccc4C3)nc2)nc1`, the inhibition in experiment [1] was determined as 90.2%. In addition, the Activity in experiment [2] turned out to be 3%.

For the molecule `Cc1cccnc1NC(=O)c1ccc(N2CCc3ccccc3C2)nc1`, in experiment [1], the inhibition came out at 64.1%. Further, the Activity in experiment [2] was 5%.

As for `O=C(Nc1ccc(F)cc1)c1ccc(N2CCc3ccccc3C2)nc1`, the inhibition in experiment [1] was 65.1%. The same molecule displayed an Activity in experiment [2] of 7.1%.

Regarding `COc1ccc2c(c1)CCN(c1ccc(C(=O)Nc3ccc(C)cn3)cn1)C2`, the inhibition in experiment [1] is 86.9%. The molecule further registered an Activity in experiment [2] of 5.2%.

`Cc1cccc(NC(=O)c2ccc(N3CCCCC3)nc2)n1`: the inhibition in experiment [1] was 65.7%. In experiment [2], the Activity amounted to 6.8%.

With `CCOc1c(Cl)c(Cl)c2c(c1OCc1ccccc1)CCN(c1ccc(C(=O)Nc3cccc(C)n3)cn1)C2`, the inhibition in experiment [1] came to 86.4%. In experiment [2], this molecule gave an Activity of 1%.

As to `COc1cccc(NC(=O)c2ccc(N3CCc4ccccc4C3)nc2)c1`, the inhibition in experiment [1] was determined as 80.4%. This molecule also displayed an Activity in experiment [2] of 13.6%.

`CCOc1ccc2c(c1)CCN(c1ccc(C(=O)Nc3cccc(OC)c3)cn1)C2`: in experiment [1], the inhibition was determined as 95.6%. In experiment [2], the Activity turned out to be 4%.

On to `Cc1ccnc(NC(=O)c2ccc(N3CCc4ccccc4C3)nc2)c1`, for which the inhibition in experiment [1] was 58.6%. Also, the Activity in experiment [2] was found to be 3.6%.

In the case of `CCOc1ccc2c(c1OC)CCN(c1ccc(C(=O)Nc3cccc(C)n3)cn1)C2`, the inhibition in experiment [1] stood at 91%. The Activity in experiment [2] came to 1.7%.

In the case of `O=C(Nc1ccccc1)c1ccc(C(=O)N2CCc3ccccc3C2)nc1`, the inhibition in experiment [1] stood at 33.1%. This molecule registered an Activity in experiment [2] of 7.8%.

As to `COc1cc2c(cc1OC)CN(c1ccc(C(=O)Nc3ncccc3C)cn1)CC2`, the inhibition in experiment [1] came to 60.9%. Besides, the Activity in experiment [2] is 3.1%.

With `CCOc1ccc2c(c1OCC)CCN(c1ccc(C(=O)Nc3cccc(OC)c3)cn1)C2`, the inhibition in experiment [1] stood at 87.9%. In experiment [2], this molecule displayed an Activity of 0.4%.

Regarding `CCOc1ccc2c(c1OCc1ccccc1)CCN(c1ccc(C(=O)Nc3cccc(C)n3)cn1)C2`, in experiment [1], the inhibition turned out to be 92.9%. In experiment [2], the Activity is 0.6%.

`CCOc1ccc2c(c1OCc1ccccc1)CCN(c1ccc(C(=O)Nc3cccc(OC)c3)cn1)C2`: in experiment [1], the inhibition was 78.6%. Moreover, the Activity in experiment [2] was found to be 0.5%.

Consider `COc1ccc(CNC(=O)c2ccc(N3CCCCC3)nc2)cc1`, for which the inhibition in experiment [1] is 19.4%. In experiment [2], this molecule came in with an Activity of 11.1%.

In the case of `O=C(Nc1ccccc1)c1ccc(N2CCc3ccccc3C2)nc1`, the inhibition in experiment [1] is 68.9%. In addition, the Activity in experiment [2] was determined as 8.7%.

Consider `O=C(Nc1ccccn1)c1ccc(C(=O)N2CCc3ccccc3C2)nc1`, for which the inhibition in experiment [1] was 4.5%. The Activity in experiment [2] turned out to be 15%.

On to `Cc1cccc(NC(=O)c2ccc(N3CCN(C)CC3)nc2)n1`, for which, in experiment [1], the inhibition result is “inactive”. Further, the Activity in experiment [2] stood at 14.1%.

For the molecule `Cc1cccc(NC(=O)c2ccc(N3CCc4cc(OC(C)C)ccc4C3)nc2)n1`, in experiment [1], the inhibition was found to be 95.3%. The molecule also came in with an Activity in experiment [2] of 3.5%.

For `COc1cc2c(cc1OC)CN(c1ccc(C(=O)Nc3cc(C)ccn3)cn1)CC2`, the inhibition in experiment [1] was found to be 88.3%. The same molecule gave an Activity in experiment [2] of 2.7%.

These data come from ChEMBL document CHEMBL2331274, “SAR based design of nicotinamides as a novel class of androgen receptor antagonists for prostate cancer” (J Med Chem, 2013).
